In brackets after ≈: the same amount, converted by molar mass.
Tests used:
Assay type in all cases: functional
[1] = test system: Bacillus subtilis; assay: Compound was tested for antibacterial activity against Bacillus subtilis ATCC E6051
In short: (§1)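 MICs were found by agar dilution. Test compounds were dissolved in water or in dimethyl sulfoxide, and the mixture was added to the agar before it set.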

[2] = test system: Corynebacterium diphtheriae; assay: Compound was tested for antibacterial activity against Corynebacterium diphtheria WSU; in short: as §1
[3] = species on record: Rattus norvegicus; assay: Compound was tested for effect of glycoside on superoxide production in rat heart sarcosomes; parameters: unit not given here
In short: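 Male Sprague-Dawley rat ventricles were homogenized in 100 mM KCl, 5 mM histidine, pH 7.3. The microsomal (sarcosomal) pellet was taken at 100000g and resuspended in 0.15 M K3PO4, 1 mM EDTA, pH 7.4. Sarcosomes came from six rats prepared concurrently. Each 1 mL reaction held acetylated cytochrome c (38-53 nmol), 300-500 µg protein and 0.1 mM compound. NADPH started the reaction. A550 rise was followed at 37 °C and reported as mean ± SEM, N = 3, with an F test.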

[4] = test system: Bacillus cereus; assay: Compound was tested for antibacterial activity against Bacillus cereus WSU-60; in short: as §1
[5] = test system: Staphylococcus epidermidis; assay: Compound was tested for antibacterial activity against Staph. epidermidis ATCC 12228; in short: as §1
[6] = test system: Staphylococcus aureus; assay: Compound was tested for antibacterial activity against Staphylococcus aureus WSU-196E; in short: as §1
[7] = test system: Streptococcus pyogenes; assay: Compound was tested for antibacterial activity against Strep. pyogenes ATCC 19615; in short: as §1
[8] = test system: Staphylococcus aureus; assay: Compound was tested for antibacterial activity against Staphylococcus aureus ATCC 25923; in short: as §1
[9] = test system: Staphylococcus aureus; assay: Compound was tested for antibacterial activity against Staphylococcus aureus ATCC 9144; in short: as §1

Row | Structure (SMILES) | MIC [1] [µg/mL] | MIC [2] [µg/mL] | MIC [4] [µg/mL] | MIC [5] [µg/mL] | MIC [6] [µg/mL] | MIC [7] [µg/mL] | MIC [8] [µg/mL] | MIC [9] [µg/mL] | Activity [3]
1 | NC1C(OCc2cc(O)c3c(c2O)C(=O)c2ccccc2C3=O)OC(O)C(O)C1O (configuration not stated) | 50 (≈ 120 µM) | 100 (≈ 240 µM) | 50 (≈ 120 µM) | 20 (≈ 47.9 µM) | > 200 | 10 (≈ 24 µM) | 100 (≈ 240 µM) | 50 (≈ 120 µM) | 12.8
2 | NC1C(OCc2ccc3c(c2)C(=O)c2ccccc2C3=O)OC(O)C(O)C1O (configuration not stated) | > 200 | > 200 | > 200 | 200 (≈ 519 µM) | > 200 | 100 (≈ 259 µM) | > 200 | > 200 | 2.31
3 | COc1cccc2c1C(=O)c1c(O)c3c(c(O)c1C2=O)C[C@@](O)(C(C)=O)C[C@@H]3O[C@H]1C[C@H](N)[C@H](O)[C@H](C)O1 [DAUNORUBICIN] | < 5 | < 5 | < 5 | < 5 | < 5 | < 5 | 20 (≈ 37.9 µM) | < 5 | 2.76
4 | COc1cccc2c1C(=O)c1c(O)c3c(c(O)c1C2=O)C[C@@](O)(C(=O)CO)C[C@@H]3O[C@H]1C[C@H](N)[C@H](O)[C@H](C)O1 [DOXORUBICIN] | 20 (≈ 36.8 µM) | 20 (≈ 36.8 µM) | 10 (≈ 18.4 µM) | < 5 | 10 (≈ 18.4 µM) | < 5 | 200 (≈ 368 µM) | 20 (≈ 36.8 µM) | –

The next lines start with results.

Row | MIC [1] [µg/mL] | MIC [2] [µg/mL] | MIC [4] [µg/mL] | MIC [5] [µg/mL] | MIC [6] [µg/mL] | MIC [7] [µg/mL] | MIC [8] [µg/mL] | MIC [9] [µg/mL] | Structure (SMILES) | Activity [3]
5 | > 200 | 100 (≈ 240 µM) | 200 (≈ 479 µM) | 20 (≈ 47.9 µM) | > 200 | 10 (≈ 24 µM) | > 200 | 50 (≈ 120 µM) | NC1C(OCc2cc(O)c3c(c2)C(=O)c2cccc(O)c2C3=O)OC(O)C(O)C1O (configuration not stated) | 10.1
6 | 50 (≈ 120 µM) | 50 (≈ 120 µM) | 50 (≈ 120 µM) | 50 (≈ 120 µM) | 200 (≈ 479 µM) | 50 (≈ 120 µM) | 100 (≈ 240 µM) | 200 (≈ 479 µM) | NC1C(OCc2ccc3c(c2O)C(=O)c2c(O)cccc2C3=O)OC(O)C(O)C1O (configuration not stated) | 10.5
7 | 50 (≈ 125 µM) | 100 (≈ 249 µM) | 100 (≈ 249 µM) | 20 (≈ 49.8 µM) | 200 (≈ 498 µM) | 20 (≈ 49.8 µM) | 200 (≈ 498 µM) | 200 (≈ 498 µM) | NC1C(OCc2ccc3c(c2O)C(=O)c2ccccc2C3=O)OC(O)C(O)C1O (configuration not stated) | 5.49
